Assay outcomes: PubChem BioAssay, several laboratories
VIM-2 inhibitor – inhibitors of Pseudomonas aeruginosa VIM-2 metallo-beta-lactamase. purified VIM-2, nitrocefin hydrolysis, epi-absorbance fluorescence. inhibition, % at 5.6 µM. actives 0.89% (n = 290,000). AID 1527;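 active = inhibition above the mean of all tested compounds plus 3 SD, cutoff set per screening run, cut at about 7.5% in these data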;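 note: red hydrolysis product quenches plate fluorescence so inhibitors raise well fluorescence; 0% = enzyme with DMSO and 100% = DMSO without enzyme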
HKDC1 inh – blocks human hexokinase HKDC1 activity; recombinant HKDC1, G6PDH/diaphorase resazurin coupled fluorescence; actives 0.16% (n = 340,000); inhibition, % at 20 µM; Q2TB90; AID 493160;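 active = inhibition above about 35% when tested at 20 µM, limit read from the data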;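 note: plate controls were DMSO wells with enzyme for no effect and DMSO wells lacking enzyme for full effect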
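test system = in-house recombinant HK5 (HKDC1) enzyme | amount = HKDC1 at 5 µg/mL | control set = DMSO-enzyme wells negative, buffer-substituted wells positive | compound = one dose of 20 µM, 1% DMSO | schedule = reaction time 90 min, room temperature, protected from light | technique = resorufin fluorescence at 613 nm | reagent = glucose with 1 mM ATP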
ATG4B inhibitor – inhibitors of human ATG4B cysteine protease; ATG4B cleavage of LC3-PLA2, NBD-HPC fluorescence, 1 h; inhibition, % at 8.33 µM; actives 0.51% (n = 340,000); AID 504462; in the data active = inhibition above about 40%
Target sequence (Q9Y4P1 whole entry, looked up): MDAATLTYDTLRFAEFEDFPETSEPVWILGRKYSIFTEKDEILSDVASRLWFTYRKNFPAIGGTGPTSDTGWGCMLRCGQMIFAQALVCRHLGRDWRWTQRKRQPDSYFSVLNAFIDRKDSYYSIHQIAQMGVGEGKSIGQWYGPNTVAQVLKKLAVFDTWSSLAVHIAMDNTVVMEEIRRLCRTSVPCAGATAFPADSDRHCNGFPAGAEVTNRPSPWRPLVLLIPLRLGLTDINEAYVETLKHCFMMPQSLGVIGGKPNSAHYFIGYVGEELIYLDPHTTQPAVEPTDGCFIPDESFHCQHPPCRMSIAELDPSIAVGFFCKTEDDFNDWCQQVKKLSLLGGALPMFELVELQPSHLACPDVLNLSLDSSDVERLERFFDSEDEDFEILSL
PvdQ inh – P. aeruginosa PvdQ acylase inhibition. purified PvdQ acylase, fluorescence plate reader. inhibition, % at 10 µM. actives 0.063% (n = 340,000). AID 488965; in the data active = inhibition above about 30%, passing the limit was not always enough;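 note: 0% = vehicle neutral wells and 100% = reference inhibitor wells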
beta cell repl – induces beta-cell replication in MIN6 cells. MIN6 cells proliferation, ATPlite luminescence, 48 h; cells starved in 0.2% serum; 100% = growth in 10% serum. proliferation, % at 10 µM. actives 0.29% (n = 330,000);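 active = compounds whose signal lies at least 3.5 SD above the mean of all wells on their plate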;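 note: 0% = DMSO-treated cells in low-serum medium and 100% = 10% serum control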
IMP-1 inh – inhibitors of Pseudomonas aeruginosa IMP-1 metallo-beta-lactamase; purified IMP-1, nitrocefin hydrolysis, epi-absorbance fluorescence; inhibition, % at 5.6 µM; actives 0.45% (n = 290,000); AID 1556;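 active = inhibition above the mean plus 3 SD of all compounds in the same screening run, cut at about 4.5% in these data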;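 note: 0% = IMP-1 with DMSO and 100% = DMSO wells lacking enzyme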
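System – purified recombinant IMP-1 beta-lactamase · Input – IMP-1 dispensed at 0.2 nM · Timing – 15 min preincubation plus 25 min reaction at 25 °C · Signal – Epi-absorbance fluorescence, 480 nm excitation, 530 nm emission · Measure – percent IMP-1 inhibition derived from blank-referenced optical density · Controls – Enzyme-plus-DMSO low control, enzyme-free DMSO high control · Replication – singlicate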
HKDC1 act conf – confirmation of human HKDC1 activators. shares compounds with HKDC1 inh. recombinant HKDC1, G6PDH/diaphorase resazurin fluorescence; stronger effect = lower value. inhibition, % at 20 µM. actives 14% (n = 740);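 active = inhibition at or below a set negative limit, negative inhibition meaning the enzyme was activated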
The depositor's hits bear a star; · = no result given. The list is not random: actives were taken first. Their share in the collection is about 2%.

SMILES	VIM-2 inhibitor	HKDC1 inh	ATG4B inhibitor	PvdQ inh	beta cell repl	IMP-1 inh	HKDC1 act conf
Cn1c(-c2ccc(Br)o2)nc2ccccc21	3	-4	-11	20	-5	1	·
COc1ccc(CC(CC(=O)O)C(=O)Nc2ccc(Cl)c(Cl)c2)cc1 (stereo not drawn)	-1	-3	0	-9	-2	-4	·
COC(=O)c1ccc(NC(=O)c2ccc3nsnc3c2)cc1	-2	0	0	6	1	-4	·
CC(=O)Nc1ccc(NC2=C/C(=N/S(=O)(=O)c3cccs3)c3ccccc3C2=O)cc1	-2	44*	-2	-14	-5	-3	52
CC1(OC(=O)C2CCCC2)C(=O)C=C2C=C(c3ccsc3)N(CCc3c[nH]c4ccccc34)C=C2C1=O (stereo not drawn)	·	35*	-14	8	0	·	6
CC(NC(=O)c1ccco1)C(=O)OC(C)C(=O)NCc1ccccc1 (stereo not drawn)	-3	-3	-11	2	-1	-4	·
COc1ccc(NC(=O)NC2CCCCC2C)cc1 (stereo not drawn)	-2	-10	-10	-12	3	-2	·
O=C1C=C(Nc2ccc(F)cc2)c2ccccc2C1=O	·	42*	-13	-6	-7	·	4
O=C(CSc1nnc(CCCN2C(=O)c3cccc4cccc(c34)C2=O)n1-c1ccccc1)N1CCN(CCO)CC1	3	42*	2	-4	0	-2	48
Cc1ccc2oc(=O)c3cnn(CC(=O)N4CCc5ccccc5C4)c3c2c1	·	-40	5	3	4	·	-51*
CC(C)CN1C(=O)C(=O)N(CC(=O)c2ccc3c(c2)CCCC3)C1=O	·	-3	-2	-19	-1	·	·
CCOC(=O)c1sc(NC(=O)CSc2nnc(Cc3ccccc3)o2)c(C#N)c1C	-3	-40	10	-16	-4	-3	-30
Cc1ccccc1NC(=O)c1ccc(NC(=O)C2CCCO2)cc1 (stereo not drawn)	-3	-5	-1	-14	-1	-4	·
Cc1cccn2c(=O)c3cc(C(=O)NC4CCCC4)c(=N)n(C4CCCCC4)c3nc12	2	-25	21	-18	-6	-2	·
COc1ccc(CN2C(=O)c3cccnc3C2O)cc1 (stereo not drawn)	-1	41*	-2	-12	-2	-4	36
COC(=O)CCC(=O)OC1(C)C(=O)C2=CN(Cc3ccco3)C(c3ccc(OC)cc3)=CC2=C(Br)C1=O (stereo not drawn)	·	·	·	·	-5	·	·
Cc1ccc2oc(C(=O)N3CCC(N4CCSCC4)CC3)c(C)c2c1	0	35*	-8	-4	-1	-3	-13
CCC(C)[C@H](NC(=O)N1CC(=O)Nc2ccccc21)C(=O)N[C@H](Cc1c[nH]c2ccccc12)C(=O)O (stereo partly drawn)	5	2	-6	-11	-3	-3	·
COCCCn1c2nc3ccccc3nc2c2c(=O)n(-c3ccccc3OC)cnc21	0	-4	2	11	2	-3	·
Cc1ccc(C(=O)c2c(C)oc3c2C(=O)C(=O)c2ccccc2-3)cc1	-1	48*	8	-5	-4	-1	46
Cc1ccccc1NC(=O)C1CCN(S(=O)(=O)c2cccc3nonc23)CC1	-1	-7	-8	-15	0	0	·
Cc1cc(C)cc(-n2c(N)c(C(=O)Nc3c(C)n(C)n(-c4ccccc4)c3=O)c3nc4ccccc4nc32)c1	-2	38*	-2	-2	0	-3	-33
O=C(CCc1ccccc1)NCC(=O)N/N=C/c1ccc(O)cc1O	-2	-43	-4	4	-2	-1	-6
C=CS(=O)(=O)c1c2cc(OC)ccc2nc2ccc(OC)cc12	·	34	-4	-20	·	·	4
O=C(C1CCN(c2ncnc3c2nc2n3CCCCC2)CC1)N1CCN(c2ccccc2F)CC1	0	1	13	-12	-2	-1	·
SMILES	VIM-2 inhibitor	HKDC1 inh	ATG4B inhibitor	PvdQ inh	beta cell repl	IMP-1 inh	HKDC1 act conf
O=C(O)COc1ccc(/C=N/NC(=O)c2ccc(-c3csc(Nc4ccc(Cl)cc4)n3)cc2)cc1	-4	76*	-2	-10	·	-1	24
O=C(O)c1ccc(NC2=C(Cl)C(=O)c3ccccc3C2=O)cc1	-3	-131	-2	-9	-7	-3	-94*
CCOC(=O)N1C/C(=C\c2ccccc2)C(=O)/C(=C/c2ccccc2)C1	-4	33	3	-2	·	-5	11
CN(CC(=O)Nc1cccc2ccccc12)C(=O)c1cccc(S(=O)(=O)N(C)C)c1	-2	-3	-1	-4	0	-3	·
C/C(=N\NC(=O)c1nnn(-c2nonc2N)c1CN1CCc2ccccc21)c1ccccc1O	-4	-9	1	-10	-8	-2	·
COC1=CC(=O)C(C2CC(=O)c3c(O)cc(O)cc3O2)=CC1=O (stereo not drawn)	·	60*	0	-18	·	·	40
CC1=NN(c2ccc(C)cc2)C(=O)/C1=C/c1ccc(-c2cc([N+](=O)[O-])ccc2O)o1	0	18	10	-8	-4	-4	·
COc1ccc(CCNC(=O)CSc2nn(-c3ccccc3)c(=S)s2)cc1	-2	-2	-2	-11	-3	-2	·
O=C(CSc1nnc(-c2cccnc2)s1)Nc1ccnc2ccccc12	0	35	-11	-7	0	-1	18
CC(=NNC(=S)N1CCN(c2ccccn2)CC1)c1ccccn1	·	-21	13	11	·	·	·
CSCc1c(C(=O)Nc2ccccc2N2CCOCC2)oc2ccccc12	·	3	10	0	-3	·	·
COc1ccc(CCNC(=O)c2ccc3ccccc3n2)cc1	1	2	-8	-14	-1	-3	·
O=C(NN1CCOCC1)c1ccc(Cl)c([N+](=O)[O-])c1	-1	36*	-3	10	-3	-3	-34
COc1ccc(C(=S)N2CCC(C(N)=O)CC2)cc1Br	3	-6	38	-10	4	-1	·
O=[N+]([O-])c1ccc(N2CCN(S(=O)(=O)c3ccccc3)CC2)cc1	1	4	4	2	-3	0	·
[2H]C([2H])(CCOS(N)(=O)=O)c1ccccc1	-1	-4	-5	-15	-1	-1	·
Cc1ccc(C)c2nc3sc(C(=O)N4CCCc5ccccc54)c(N)c3cc12	-3	1	2	0	-6	-1	·
Cc1ccc(Nc2nnc(-c3ccncc3)s2)c(Br)c1	-2	-9	1	-11	0	-1	·
Cc1ccc(S(=O)(=O)CC(=O)N2CCOCC2)cc1	-3	-5	-4	-7	-3	-2	·
COC/C=C/C1=CC2=CC(=O)C(C)(OC(=O)c3cnc4ccccc4n3)C(=O)C2=CO1 (stereo not drawn)	·	·	·	·	-6	·	·
CCn1c2ccccc2c2nc3cc(S(=O)(=O)N4CCOCC4)ccc3nc21	4	-61	4	-11	·	-2	-47*
O=C(CNC(=O)c1cccs1)N/N=C/c1ccc(O)cc1O	-4	-46	-5	8	0	-3	-26
CSc1ncc(F)c(N(CCO)CCO)n1	-6	12	-1	-3	1	-3	·
O=C(Nc1ccc2nc(-c3ccco3)c(-c3ccco3)nc2c1)N1CCN(c2ccccn2)CC1	-4	57*	1	9	0	-2	-13
